In ChEMBL document CHEMBL1629633, “Prevalence of sulfonamide resistance genes in bacterial isolates from manured agricultural soils and pig slurry in the United Kingdom” (2009):

How the values were obtained:
[1] = system: Acinetobacter lwoffii; test: Antimicrobial activity against Acinetobacter lwoffii isolate C141 harboring sul1 to sul3 genes assessed as antibiotic resistance breakpoint by agar dilution method; format: functional
How it was run: (§1)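 Agar dilution on Iso-Sensitest agar for MICs and resistance breakpoints. Each isolate's inoculum (100 μl) was adjusted to OD600 0.4. Isolates came from soil cores of a field given pig slurry, or from the pig slurry itself. They were picked from nonselective or antibiotic plates incubated aerobically at 28°C, purified by restreaking, checked for sul genes by PCR and identified by 16S rRNA sequencing.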

[2] = system: Pseudomonas lini; test: Antimicrobial activity against Pseudomonas lini isolate C701 harboring sul1 to sul3 genes assessed as antibiotic resistance breakpoint by agar dilution method; format: functional; how it was run: as §1
[3] = system: Pseudomonas putida; test: Antimicrobial activity against Pseudomonas putida isolate C231 harboring sul1 to sul3 genes assessed as antibiotic resistance breakpoint by agar dilution method; format: functional; how it was run: as §1
[4] = system: Shigella flexneri; test: Antimicrobial activity against Shigella flexneri isolate C506 harboring sul1 to sul3 genes assessed as antibiotic resistance breakpoint by agar dilution method; format: functional
How it was run: (§2)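 Isolates were recovered from manured clay soil or pig slurry on Iso-Sensitest agar at 28°C. sul genes were detected by PCR, and identity was assigned by ~800 bp 16S rRNA sequencing. MICs and resistance breakpoints were found by agar dilution on Iso-Sensitest agar, with each inoculum (100 μl) adjusted to OD600 0.4.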

[5] = system: Acinetobacter lwoffii; test: Antimicrobial activity against Acinetobacter lwoffii isolate C2 harboring sul1 to sul3 genes assessed as antibiotic resistance breakpoint by agar dilution method; format: functional; how it was run: as §1
[6] = system: Acinetobacter baumannii; test: Antimicrobial activity against Acinetobacter baumannii isolate C442 harboring sul1 to sul3 genes assessed as antibiotic resistance breakpoint by agar dilution method; format: functional; how it was run: as §1
[7] = system: Aerococcus viridans; test: Antimicrobial activity against Aerococcus viridans isolate PGS21 harboring sul1 to sul3 genes assessed as antibiotic resistance breakpoint by agar dilution method; format: functional; how it was run: as §1
[8] = Antimicrobial activity against Psychrobacter ikaite isolate C713 harboring sul1 to sul3 genes assessed as antibiotic resistance breakpoint by agar dilution method; format: functional; how it was run: as §2
[9] = system: Acinetobacter rhizosphaerae; test: Antimicrobial activity against Acinetobacter rhizosphaerae isolate C44 harboring sul1 to sul3 genes assessed as antibiotic resistance breakpoint by agar dilution method; format: functional; how it was run: as §1
[10] = system: Acinetobacter lwoffii; test: Antimicrobial activity against Acinetobacter lwoffii isolate C15 harboring sul1 to sul3 genes assessed as antibiotic resistance breakpoint by agar dilution method; format: functional; how it was run: as §1
[11] = system: Pseudomonas borealis; test: Antimicrobial activity against Pseudomonas borealis isolate C5 harboring sul1 to sul3 genes assessed as antibiotic resistance breakpoint by agar dilution method; format: functional; how it was run: as §1
[12] = system: Aerococcus viridans; test: Antimicrobial activity against Aerococcus viridans isolate PGS22 harboring sul1 to sul3 genes assessed as antibiotic resistance breakpoint by agar dilution method; format: functional; how it was run: as §1
[13] = Antimicrobial activity against Psychrobacter ikaite isolate C20 harboring sul1 to sul3 genes assessed as antibiotic resistance breakpoint by agar dilution method; format: functional; how it was run: as §1
[14] = system: Acinetobacter lwoffii; test: Antimicrobial activity against Acinetobacter lwoffii isolate C37 harboring sul1 to sul3 genes assessed as antibiotic resistance breakpoint by agar dilution method; format: functional; how it was run: as §1
[15] = system: Acinetobacter calcoaceticus; test: Antimicrobial activity against Acinetobacter calcoaceticus isolate C36 harboring sul1 to sul3 genes assessed as antibiotic resistance breakpoint by agar dilution method; format: functional; how it was run: as §1
[16] = system: Bacillus psychrodurans; test: Antimicrobial activity against Bacillus psychrodurans isolate C328 harboring sul1 to sul3 genes assessed as antibiotic resistance breakpoint by agar dilution method; format: functional, Psychrobacillus psychrodurans; how it was run: as §1
[17] = system: Acinetobacter calcoaceticus; test: Antimicrobial activity against Acinetobacter calcoaceticus isolate C35 harboring sul1 to sul3 genes assessed as antibiotic resistance breakpoint by agar dilution method; format: functional; how it was run: as §1
[18] = system: Arthrobacter arilaitensis; test: Antimicrobial activity against Arthrobacter arilaitensis isolate C361 harboring sul1 to sul3 genes assessed as antibiotic resistance breakpoint by agar dilution method; format: functional, Glutamicibacter arilaitensis; how it was run: as §1
[19] = Antimicrobial activity against Acinetobacter sp. An9 isolate PGS49 harboring sul1 to sul3 genes assessed as antibiotic resistance breakpoint by agar dilution method; format: functional; how it was run: as §1
[20] = system: Acinetobacter lwoffii; test: Antimicrobial activity against Acinetobacter lwoffii isolate PGS47 harboring sul1 to sul3 genes assessed as antibiotic resistance breakpoint by agar dilution method; format: functional; how it was run: as §1
[21] = system: Psychrobacter frigidicola; test: Antimicrobial activity against Psychrobacter frigidicola isolate C712 harboring sul1 to sul3 genes assessed as antibiotic resistance breakpoint by agar dilution method; format: functional; how it was run: as §1
[22] = system: Lysinibacillus sphaericus; test: Antimicrobial activity against Bacillus sphaericus isolate C237 harboring sul1 to sul3 genes assessed as antibiotic resistance breakpoint by agar dilution method; format: functional; how it was run: as §1
[23] = Antimicrobial activity against Acinetobacter sp. N2 isolate C439 harboring sul1 to sul3 genes assessed as antibiotic resistance breakpoint by agar dilution method; format: functional; how it was run: as §1
[24] = Antimicrobial activity against Psychrobacter sp. DY9-2 isolate C711 harboring sul1 to sul3 genes assessed as antibiotic resistance breakpoint by agar dilution method; format: functional; how it was run: as §2
[25] = system: Enterococcus hirae; test: Antimicrobial activity against Enterococcus hirae isolate PGS48 harboring sul1 to sul3 genes assessed as antibiotic resistance breakpoint by agar dilution method; format: functional; how it was run: as §1
[26] = system: Stenotrophomonas maltophilia; test: Antimicrobial activity against Stenotrophomonas maltophilia isolate C422 harboring sul1 to sul3 genes assessed as antibiotic resistance breakpoint by agar dilution method; format: functional; how it was run: as §2
[27] = system: Providencia stuartii; test: Antimicrobial activity against Providencia stuartii isolate C167 harboring sul1 to sul3 genes assessed as antibiotic resistance breakpoint by agar dilution method; format: functional; how it was run: as §1
[28] = system: Enterococcus sulfureus; test: Antimicrobial activity against Enterococcus sulfureus isolate PGS61 harboring sul1 to sul3 genes assessed as antibiotic resistance breakpoint by agar dilution method; format: functional; how it was run: as §1
[29] = system: Pseudomonas fluorescens; test: Antimicrobial activity against Pseudomonas fluorescens isolate C131 harboring sul1 to sul3 genes assessed as antibiotic resistance breakpoint by agar dilution method; format: functional; how it was run: as §1
[30] = Antimicrobial activity against Psychrobacter ikaite isolate C410 harboring sul1 to sul3 genes assessed as antibiotic resistance breakpoint by agar dilution method; format: functional; how it was run: as §2

SMILES	Activity [1] [µg/mL]	Activity [2] [µg/mL]	Activity [3] [µg/mL]	Activity [4] [µg/mL]	Activity [5] [µg/mL]	Activity [6] [µg/mL]	Activity [8] [µg/mL]	Activity [9] [µg/mL]	Activity [10] [µg/mL]	Activity [12] [µg/mL]	Activity [13] [µg/mL]	Activity [14] [µg/mL]	Activity [15] [µg/mL]	Activity [16] [µg/mL]	Activity [17] [µg/mL]	Activity [18] [µg/mL]	Activity [21] [µg/mL]	Activity [22] [µg/mL]	Activity [23] [µg/mL]	Activity [24] [µg/mL]	further results
CC1(C)S[C@@H]2[C@H](NC(=O)[C@H](N)c3ccccc3)C(=O)N2[C@H]1C(=O)O [AMPICILLIN]	16	16	16	16	–	–	–	–	–	–	–	–	–	–	–	–	–	–	–	–	–
O=C(N[C@H](CO)[C@H](O)c1ccc([N+](=O)[O-])cc1)C(Cl)Cl [CHLORAMPHENICOL]	16	–	16	16	16	16	16	16	16	16	16	16	16	16	16	16	–	–	–	–	Activity [7]: 16 µg/mL; Activity [11]: 16 µg/mL
NC[C@@H]1O[C@H](O[C@H]2[C@@H](O)[C@H](O[C@@H]3[C@@H](O)[C@H](N)C[C@H](N)[C@H]3O[C@H]3O[C@H](CN)[C@@H](O)[C@H](O)[C@H]3N)O[C@@H]2CO)[C@H](N)[C@@H](O)[C@@H]1O [FRAMYCETIN]	8	–	8	8	–	–	–	8	8	8	–	–	–	8	–	8	–	–	–	–	–
NC[C@H]1O[C@H](O[C@H]2[C@H](O)[C@@H](O[C@H]3O[C@H](CO)[C@@H](O)[C@H](N)[C@H]3O)[C@H](N)C[C@@H]2N)[C@H](O)[C@@H](O)[C@@H]1O [KANAMYCIN]	16	–	–	16	–	–	–	–	–	–	–	–	–	16	–	–	–	–	–	–	–
CCn1cc(C(=O)O)c(=O)c2ccc(C)nc21 [NALIDIXIC ACID]	16	16	16	16	16	16	16	16	16	16	16	16	16	16	16	16	16	16	16	16	Activity [19]: 16 µg/mL; Activity [20]: 16 µg/mL
CN[C@@H]1[C@H](O[C@H]2[C@H](O[C@H]3[C@H](O)[C@@H](O)[C@H](N=C(N)N)[C@@H](O)[C@@H]3N=C(N)N)O[C@@H](C)[C@]2(O)C=O)O[C@@H](CO)[C@H](O)[C@H]1O [STREPTOMYCIN]	16	16	–	16	16	–	16	16	16	16	16	16	16	16	16	16	16	16	16	16	Activity [19]: 16 µg/mL; Activity [25]: 16 µg/mL; Activity [26]: 16 µg/mL; Activity [20]: 16 µg/mL; Activity [27]: 16 µg/mL; Activity [28]: 16 µg/mL
CN(C)[C@@H]1C(O)=C(C(N)=O)C(=O)[C@@]2(O)C(O)=C3C(=O)c4c(O)cccc4[C@@](C)(O)[C@H]3C[C@@H]12 [TETRACYCLINE]	8	–	8	8	8	8	8	8	8	8	8	8	8	8	8	8	8	–	8	8	Activity [25]: 8 µg/mL; Activity [7]: 8 µg/mL; Activity [29]: 8 µg/mL; Activity [11]: 8 µg/mL; Activity [30]: 8 µg/mL; Activity [27]: 8 µg/mL; Activity [28]: 8 µg/mL
COc1cc(Cc2cnc(N)nc2N)cc(OC)c1OC [TRIMETHOPRIM]	16	16	–	16	16	–	16	16	16	–	16	16	16	–	16	–	16	16	16	16	–
